Reference: PMC8906099 (Current Research in Parasitology & Vector-borne Diseases, 2021)
Values after ≈ are worked out from the molar mass of the structure shown. Where two headings read alike, the source gives them in different places.

How the values were obtained:
[1] = Time-course cytotoxicity in infected C2C12 cells; assay type: cell-based, murine; conditions: mouse
Method in brief: (§1)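 This uses the CA-I/72 time-course infection format: a 48 h pre-infection of C2C12 cells, then test compound at 0.19–100 μM for 8, 12, 24 or 48 h, with DAPI imaging. Host viability was the total host cell count divided by the mean count of 0.1% DMSO controls. CC50 came from sigmoid fits. SI = CC50/IC50 against amastigotes at the matching time.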

[2] = Cytotoxicity in non-infected cells; assay type: cell-based, murine; conditions: mouse, non-infected C2C12 cells
Method in brief: (§2)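 Non-infected C2C12 cells (5 × 10^4 per well) were plated for 24 h. Test compound (0.19–100 μM, 2-fold, 0.1% DMSO) was then added for 72 h at 37 °C. Controls were untreated, DMSO 0.4% and Triton 15%. After a PBS wash, MTT (2 mg/ml) was added for 4 h, and absorbance was read at 450 nm (reference 620 nm). CC50 came from sigmoid fits. SI = CC50/IC50 against CA-I/72 amastigotes at 72 h.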

non-infected C2C12 cells = assay: Cytotoxicity in non-infected cells; assay type: cell-based, murine; conditions: non-infected C2C12 CC50 / IC50 amastigotes CA-I/72 strain, 72 h
Method in brief: as §2

[3] = test system: trypomastigotes of T. cruzi (Sylvio X10/4 strain); assay: Trypanocidal activity against trypomastigotes; assay type: cell-based; conditions: Trypanosoma cruzi, 72 h, read-out: IC50 ± SD, trypomastigotes
Method in brief: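 Sylvio X10/4 trypomastigotes were taken from amastigote culture supernatant and seeded at 1 × 10^6 per well. Test compound was added at 0.19–100 μM (0.1% DMSO), with benznidazole (0.019–10 μM) and DMSO controls. Incubation was 72 h at 37 °C, 5% CO2. Viability was read with resazurin (40 μM in PBS), fluorescence 530/630 nm. IC50 came from sigmoid dose–response fits.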

[4] = test system: amastigotes of T. cruzi CA-I/72 strain; assay: Trypanocidal activity against intracellular amastigotes in C2C12 cells; assay type: cell-based; conditions: Trypanosoma cruzi, C2C12, 72 h, read-out: IC50 ± SD, amastigotes
Method in brief: (§3)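 Trypomastigotes from C2C12 co-culture (DMEM, 10% FBS, 25 mM HEPES, pH 7.2) were seeded with C2C12 cells at a 1:15 infection rate. Test compound (0.19–100 μM, 2-fold, 0.1% DMSO) was added at the start. After 72 h at 37 °C, 5% CO2, cells were stained with DAPI 2 h and imaged confocally. Amastigote and host nuclei were told apart by size. IC50 came from sigmoid fits of the infection ratio normalised to controls. Mean ± SD, three experiments in triplicate.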

[5] = Cytotoxicity in infected C2C12 cells after 72 h; assay type: cell-based, murine; conditions: mouse
Method in brief: (§4)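 C2C12 cells were infected with trypomastigotes (1:15) together with test compound (0.19–100 μM, 0.1% DMSO) for 72 h at 37 °C, 5% CO2. Host nuclei were counted by DAPI high-content imaging. Viability was the cell count relative to the DMSO-control mean. CC50 came from sigmoid fits. SI = CC50/IC50 against intracellular amastigotes of the same strain at 72 h.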

infected C2C12 cells = assay: Cytotoxicity in infected C2C12 cells after 72 h; assay type: cell-based, murine; conditions: 72 h
Method in brief: as §4

[6] = test system: amastigotes of T. cruzi Sylvio X10/7 strain; assay: Trypanocidal activity against intracellular amastigotes in C2C12 cells; assay type: cell-based, Trypanosoma cruzi
Method in brief: as §3

[7] = test system: amastigotes of T. cruzi Sylvio X10/4 strain; assay: as above; assay type: cell-based; conditions: Trypanosoma cruzi, C2C12, 72 h, read-out: IC50 ± SD, amastigotes
Method in brief: as §3

[8] = test system: amastigotes of T. cruzi Brazil strain; assay: as above; assay type: cell-based; conditions: Trypanosoma cruzi, C2C12, 72 h, read-out: IC50 ± SD, amastigotes
Method in brief: as §3

[9] = test system: intracellular amastigotes of T. cruzi CA-I/72 strain; assay: Time-course study against intracellular amastigotes; assay type: cell-based; conditions: Trypanosoma cruzi
Method in brief: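 CA-I/72 trypomastigotes were incubated with C2C12 cells for 48 h to form intracellular amastigotes. Test compound was then added (0.19–100 μM, 2-fold, 0.1% DMSO), with benznidazole and DMSO controls. Incubation ran 8, 12, 24 or 48 h at 37 °C, 5% CO2. Growth inhibition was read by DAPI high-content imaging. IC50 came from sigmoid fits of the normalised infection ratio. Time trend was tested by linear regression and ANOVA.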

[10] = test system: several Streptococcus species; conditions: ref Vieira et al., 2018; cited from earlier work
[11] = test system: non-infected LLC-MK2 cells; assay: Cytotoxicity in non-infected cells; assay type: cell-based, monkey; conditions: non-infected LLC-MK2 CC50 / IC50 amastigotes CA-I/72 strain, 72 h
Method in brief: (§5)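 LLC-MK2 monkey kidney cells, grown in RPMI with 10% FBS at 37 °C and 5% CO2, were plated and after 24 h exposed to test compound (0.19–100 μM, 2-fold dilutions, 0.1% DMSO) for 72 h at 37 °C. Controls were untreated cells, 0.4% DMSO and 15% Triton. After a PBS wash, MTT (2 mg/ml) was added for 4 h, and absorbance read at 450/620 nm. SI is CC50 divided by the 72 h CA-I/72 intracellular amastigote IC50.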

[12] = Cytotoxicity in non-infected cells; assay type: cell-based, monkey; conditions: monkey, non-infected LLC-MK2 cells
Method in brief: as §5

female BALB/c mice = assay: Acute oral toxicity test in mice; assay type: in vivo; conditions: for DA/TA (dead animals/total animals) / Mortality / Signs of toxicity: 14 days
Method in brief: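 Six-week-old female BALB/c mice (25–30 g), five per group. Single oral dose of 300 or 1,000 mg/kg test compound in Tween 80/ethanol/water (7:3:90), with a vehicle group. Clinical signs (ataxia, tremor, salivation, ptosis, seizures and others) watched continuously for 1 h, periodically over 24 h, then daily to day 14. Mortality recorded.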

[13] = test system: C2C12 cells infected with intracellular amastigotes of T. cruzi (CA-I/72 strain); assay: Time-course cytotoxicity in infected C2C12 cells; assay type: cell-based, murine; conditions: infected C2C12 vs amastigotes CA-I/72, time-course
Method in brief: as §1

[14] = C2C12 cells infected with T. cruzi Brazil strain
[15] = C2C12 cells infected with T. cruzi CA-I/72 strain
[16] = C2C12 cells infected with T. cruzi Sylvio X10/4 strain
[17] = C2C12 cells infected with T. cruzi Sylvio X10/7 strain
[18] = infected C2C12, Sylvio X10/4 strain
[19] = infected C2C12, Sylvio X10/7 strain
[20] = Trypanosoma cruzi, C2C12, 72 h, read-out: IC50 ± SD, amastigotes, Sylvio X10/7 strain, 72 h incubation
[21] = read-out: IC50 over the incubation times evaluated

Row | SMILES | CC50 at 8 h [1] | CC50 at 12 h [1] | CC50 at 24 h [1] | CC50 at 48 h [1] | CC50 at 72 h [2] | SI (CC50/IC50) (non-infected C2C12 cells) | IC50 [3] | IC50 [4] | CC50 at 72 h [5, 14] | CC50 at 72 h [5, 15] | CC50 at 72 h [5, 16] | CC50 at 72 h [5, 17] | IC50 [6, 20] | IC50 [7] | IC50 [8] | IC50 ([9]; 8 h, read-out: IC50 ± SD) | IC50 ([9]; 12 h, read-out: IC50 ± SD) | IC50 ([9]; 24 h, read-out: IC50 ± SD) | IC50 ([9]; 48 h, read-out: IC50 ± SD) | CC50 at 72 h [12] | other results
1 | O=C(/C=C/c1ccc(Cl)cc1)/C=C/c1ccc(Cl)cc1 [DBA 5, (1E,4E)-1,5-bis-(4-chlorophenyl)penta-1,4-dien-3-one] | 93.29 ± 0.42 µM | 10.6 ± 1.26 µM | 0.3 ± 0.02 µM | 0.2 ± 0.01 µM | 38.3 ± 1.69 µM | 1.13 | 73.7 ± 2.08 µM | 33.6 ± 1.39 µM | 12.4 ± 2.29 µM | 15.5 ± 1.25 µM | 11.8 ± 7.74 µM | 4.06 ± 2.31 µM | 25.3 ± 1.34 µM | 56.9 ± 1.86 µM | 6.37 ± 0.03 µM | > 100 µM | > 100 µM | > 100 µM | > 100 µM | 38.1 ± 1.81 µM | SI (CC50/IC50) (infected C2C12 cells; infected C2C12, CA-I/72 strain): 0.45; SI (CC50/IC50) (infected C2C12 cells; [18]): 0.20; SI (CC50/IC50) (infected C2C12 cells; [19]): 0.16; IC50 [9, 21]: > 100 µM; MIC [10]: 100 µg/mL (≈ 330 µM); SI (CC50/IC50) [11]: 1.13
2 | COc1ccc(/C=C/C(=O)/C=C/c2ccc(OC)cc2)cc1 [DBA 2, (1E,4E)-1,5-bis(4-methoxyphenyl)penta-1,4-dien-3-one] | 40.7 ± 1.07 µM | 3.03 ± 0.79 µM | 0.33 ± 0.41 µM | 0.02 ± 0.03 µM | 35.5 ± 0.5 µM | 2.03 | 29.8 ± 2.12 µM | 17.5 ± 1.06 µM | 5.15 ± 0.13 µM | 4.3 ± 1.22 µM | 2.54 ± 1.86 µM | 0.9 ± 1.2 µM | 0.48 ± 0.02 µM | 46.6 ± 0.48 µM | 51.6 ± 4.9 µM | > 100 µM | > 100 µM | > 100 µM | > 100 µM | 31.4 ± 1.2 µM | SI (CC50/IC50) (infected C2C12 cells; infected C2C12, Brazil strain): 0.10; SI (CC50/IC50) (infected C2C12 cells; infected C2C12, CA-I/72 strain): 0.24; SI (CC50/IC50) (infected C2C12 cells; [18]): 0.05; SI (CC50/IC50) (infected C2C12 cells; [19]): 1.87; IC50 [9, 21]: > 100 µM; MIC [10]: 100 µg/mL (≈ 340 µM); SI (CC50/IC50) [11]: 1.79
3 | COc1cc(/C=C/C(=O)CC(=O)/C=C/c2ccc(O)c(OC)c2)ccc1O [CUR, reference compound] | 60.3 ± 1.54 µM | 9.95 ± 1.17 µM | 1.88 ± 0.17 µM | 0.47 ± 0.09 µM | 18 ± 0.42 µM | – | 9.89 ± 0.51 µM | 2.71 ± 0.47 µM | 2.36 ± 1.24 µM | 6.71 ± 0.7 µM | 1.91 ± 0.02 µM | 3.37 ± 1.33 µM | 11.6 ± 4.93 µM | 20 ± 2.61 µM | 11.2 ± 1.05 µM | > 100 µM | > 100 µM | 51.6 ± 1.26 µM | 2.25 ± 0.65 µM | 32.5 ± 0.49 µM | Acute toxicity (general signs of toxicity or mortality) (female BALB/c mice; oral doses 300 and 1,000 mg/kg, 14-day period): no toxic effects; DA/TA (dead animals/total animals) (female BALB/c mice; single oral dose 300 mg/kg): 0/5; Mortality (female BALB/c mice; single oral dose 300 mg/kg): 0%; Signs of toxicity (female BALB/c mice; single oral dose 300 mg/kg): None; DA/TA (dead animals/total animals) (female BALB/c mice; single oral dose 1,000 mg/kg): 0/5; Mortality (female BALB/c mice; single oral dose 1,000 mg/kg): 0%; Signs of toxicity (female BALB/c mice; single oral dose 1,000 mg/kg): None
4 | COc1cc(OC)c(/C=C/C(=O)/C=C/c2c(OC)cc(OC)cc2OC)c(OC)c1 [DBA 4, (1E,4E)-1,5-bis-(2,4,6-trimethoxyphenyl)penta-1,4-dien-3-one] | > 100 µM | 60.4 ± 1.11 µM | 2.98 ± 0.24 µM | 0.66 ± 0.29 µM | 53.7 ± 1.26 µM | > 10 | > 100 µM | 5.01 ± 1.14 µM | 0.09 ± 0.11 µM | 0.6 ± 0.16 µM | 0.11 ± 0.1 µM | 0.37 ± 0.14 µM | 33.1 µM | > 100 µM | > 100 µM | > 100 µM | > 100 µM | > 100 µM | 34.5 ± 0.94 µM | 50.1 ± 7.92 µM | SI (CC50/IC50) ([13]; 48 h): 0.01; SI (CC50/IC50) (non-infected C2C12 cells; listed as 4): 10.71; SI (CC50/IC50) (infected C2C12 cells; infected C2C12, CA-I/72 strain): 0.12; SI (CC50/IC50) (infected C2C12 cells; [19]): 0.01; IC50 ([6]; read-out: IC50 ± SD, amastigotes, Sylvio X10/7 strain, 72 h incubation): 33.1 ± 2.05 µM; SI (CC50/IC50) [11]: ≥ 10; SI (CC50/IC50) ([11]; listed as 4): 10.00
5 | O=C(Cn1ccnc1[N+](=O)[O-])NCc1ccccc1 [BZ, benznidazole, reference compound] | > 10 µM | 3.98 ± 0.31 µM | 3.48 ± 0.7 µM | 0.27 ± 0.07 µM | 37.9 ± 1.54 µM | 18.73 | 1.16 ± 0.04 µM | 2.02 ± 0.12 µM | > 10 µM | > 10 µM | > 10 µM | > 10 µM | 1.19 ± 0.25 µM | 4.12 ± 1.02 µM | 1.28 ± 0.64 µM | > 10 µM | 6.85 ± 1.56 µM | 5.97 ± 1.2 µM | 1.54 ± 0.36 µM | 168 ± 2.98 µM | SI (CC50/IC50) ([13]; 12 h): 0.58; SI (CC50/IC50) ([13]; 24 h): 0.58; SI (CC50/IC50) ([13]; 48 h): 0.17; IC50 [9, 21]: 1.54 to 10 µM; SI (CC50/IC50) [11]: 82.92
